ChEMBL document CHEMBL1154249, “Semisynthesis and biological evaluation of abietane-type diterpenes. Revision of the structure of rosmaquinone” (J Nat Prod, 2009)
In brackets after ≈: the same amount, converted by molar mass.

Legend:
Staphylococcus aureus = test: Antibacterial activity against Staphylococcus aureus ATCC 6538 after 24 hrs by broth dilution assay; type: functional
[1] = system: Staphylococcus epidermidis; test: Antibacterial activity against Staphylococcus epidermidis ATCC 14990 after 24 hrs by broth dilution assay; type: functional
Summary of the method: (§1)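 Microdilution in nutrient broth at 37 °C, about (1-5) × 10^5 cfu/mL inoculum, compounds in DMSO (≤1% v/v, matched DMSO controls), in triplicate. Growth followed by OD550. Wells without visible growth after 24 h on a rotary shaker were subcultured in duplicate onto nutrient agar and colonies counted after overnight incubation. MIC is the lowest concentration inhibiting growth at 24 h.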

Bacillus subtilis = test: Antibacterial activity against Bacillus subtilis ATCC 6051 after 24 hrs by broth dilution assay; type: functional
Bacillus cereus = test: Antibacterial activity against Bacillus cereus ATCC 21772 after 24 hrs by broth dilution assay; type: functional; conditions: for MIC: Bacillus cereus, ATCC 21772, 24 h
Candida albicans [2] = test: Antibacterial activity against Candida albicans CECT 170 after 24 hrs by broth dilution assay; type: functional; conditions: CECT 1039, 24 h, in the assay text read “CECT 1039” for “CECT 170”
Summary of the method: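 Yeast grown in Sabouraud liquid medium at 37 °C. Microdilution in triplicate, about (1-5) × 10^5 cfu/mL, DMSO ≤1% v/v with matched controls. OD550 followed. Clear wells at 24 h were plated in duplicate on Sabouraud agar and counted after overnight incubation. MIC is the lowest concentration inhibiting growth.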

Enterococcus faecalis = test: Antibacterial activity against Enterococcus faecalis ATCC 29212 after 24 hrs by broth dilution assay; type: functional; conditions: ATCC 29212, 24 h
Summary of the method: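 Microdilution in brain heart infusion broth, shaken at 37 °C, about (1-5) × 10^5 cfu/mL start, DMSO ≤1% v/v with matched controls, in triplicate. OD550 read. Clear wells at 24 h were subcultured in duplicate onto brain heart infusion agar and counted after overnight incubation. MIC is the lowest concentration giving growth inhibition.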

Escherichia coli = test: Antibacterial activity against Escherichia coli ATCC 9637 after 24 hrs by broth dilution assay; type: functional; conditions: ATCC 9637, 24 h; summary of the method: as §1
Proteus mirabilis = test: Antibacterial activity against Proteus mirabilis CECT 170 after 24 hrs by broth dilution assay; type: functional; conditions: CECT 170, 24 h; summary of the method: as §1
Pseudomonas aeruginosa = test: Antibacterial activity against Pseudomonas aeruginosa AK958 after 24 hrs by broth dilution assay; type: functional; conditions: AK958, 24 h; summary of the method: as §1
Salmonella = test: Antibacterial activity against Salmonella CECT 4569 after 24 hrs by broth dilution assay; type: functional; conditions: CECT 4569, 24 h; summary of the method: as §1
HeLa [3] = test: Cytotoxicity against human HeLa cells at lag phase of growth after 48 hrs by MTT assay; type: functional, cell-based
Summary of the method: (§2)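 Monolayers grown in DMEM with 5% fetal calf serum and penicillin-streptomycin at 37 °C, 5% CO2. 2×10^4 cells/well in lag or log phase were exposed for 48 h to a concentration series of compounds predissolved in DMSO. MTT formazan was dissolved in DMSO and read at 550 nm. IC50 taken from the curve; three independent experiments.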

HeLa [4] = test: Cytotoxicity against human HeLa cells at exponential phase of growth after 48 hrs by MTT assay; type: functional, cell-based; summary of the method: as §2
A549 [5] = test: Cytotoxicity against human A549 cells at lag phase of growth after 48 hrs by MTT assay; type: functional, cell-based; summary of the method: as §2
A549 [6] = test: Cytotoxicity against human A549 cells at exponential phase of growth after 48 hrs by MTT assay; type: functional, cell-based; summary of the method: as §2
MCF7 [7] = test: Cytotoxicity against human MCF7 cells at lag phase of growth after 48 hrs by MTT assay; type: functional, cell-based; summary of the method: as §2
MCF7 [8] = test: Cytotoxicity against human […] cells at exponential phase of growth after 48 hrs by MTT assay; type: functional, cell-based; summary of the method: as §2
Vero [9] = test: Cytotoxicity against african green monkey Vero cells at lag phase of growth after 48 hrs by MTT assay; type: cell-based, Chlorocebus sabaeus; summary of the method: as §2
Vero [10] = test: Cytotoxicity against african green monkey Vero cells at exponential phase of growth after 48 hrs by MTT assay; type: cell-based, Chlorocebus sabaeus; summary of the method: as §2
[11] = system: Mycolicibacterium smegmatis; test: Antibacterial activity against Mycobacterium smegmatis ATCC 19420 after 48 hrs by broth dilution assay; type: functional; conditions: ATCC 19420, 48 h
Summary of the method: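 Brain heart infusion broth with 0.06% Tween 80, 37 °C on a rotary shaker, inoculum about (1-5) × 10^5 cfu/mL, DMSO ≤1% v/v with matched controls, in triplicate. OD550 monitored.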

HEp-2 [12] = test: Cytotoxicity against human Hep2 cells at lag phase of growth after 48 hrs by MTT assay; type: functional, cell-based; summary of the method: as §2
HEp-2 [13] = test: Cytotoxicity against human Hep2 cells at exponential phase of growth after 48 hrs by MTT assay; type: functional, cell-based; summary of the method: as §2
Candida albicans [14] = test: Antibacterial activity against Candida albicans CECT 1039 after 24 hrs by broth dilution assay
[15] = Staphylococcus aureus, ATCC 6538, 24 h, read-out: MIC
[16] = Staphylococcus epidermidis, ATCC 14990, 24 h, read-out: MIC
[17] = Bacillus subtilis, ATCC 6051, 24 h, read-out: MIC
[18] = Homo sapiens, HeLa, 48 h, read-out: IC50
[19] = Homo sapiens, A549, 48 h, read-out: IC50
[20] = Homo sapiens, MCF7, 48 h, read-out: IC50
[21] = Chlorocebus sabaeus, Vero, 48 h, read-out: IC50
[22] = Homo sapiens, HEp-2, 48 h, read-out: IC50

Row | Structure (SMILES) | MIC (Staphylococcus aureus; [15]) [µg/mL] | MIC [1, 16] [µg/mL] | MIC (Bacillus subtilis; [17]) [µg/mL] | MIC (Bacillus cereus) [µg/mL] | MIC (Candida albicans [2]) [µg/mL] | MIC (Enterococcus faecalis) [µg/mL] | MIC (Escherichia coli) [µg/mL] | MIC (Proteus mirabilis) [µg/mL] | MIC (Pseudomonas aeruginosa) [µg/mL] | MIC (Salmonella) [µg/mL] | IC50 (HeLa [3]; [18]) [µM] | IC50 (HeLa [4]; [18]) [µM] | IC50 (A549 [5]; [19]) [µM] | IC50 (A549 [6]; [19]) [µM] | IC50 (MCF7 [7]; [20]) [µM] | IC50 (MCF7 [8]; [20]) [µM] | IC50 (Vero [9]; [21]) [µM] | IC50 (Vero [10]; [21]) [µM] | MIC [11] [µg/mL] | MIC (Staphylococcus aureus) [µg/mL] | also measured
1 | CC(C)c1cc2c(c(O)c1O)[C@@]13CCCC(C)(C)[C@@H]1[C@H](OC3=O)[C@H]2O [ROSMANOL] | 20 (≈ 57.7 µM) | 10 (≈ 28.9 µM) | 10 (≈ 28.9 µM) | 20 (≈ 57.7 µM) | > 40 | > 40 | > 40 | > 40 | > 40 | > 40 | 20.2 | 51.4 | 43.4 | 27.7 | 17.1 | 15.3 | 19.9 | 36.4 | – | – | –
2 | CC(C)c1cc2c(c(O)c1O)[C@@]13CCCC(C)(C)[C@@H]1C[C@@H]2OC3=O [CARNOSOL] | 25 (≈ 75.7 µM) | 5 (≈ 15.1 µM) | 4 (≈ 12.1 µM) | 5 (≈ 15.1 µM) | 20 (≈ 60.5 µM) | > 40 | > 40 | > 40 | > 40 | > 40 | 43.9 | > 60 | > 60 | 47 | 40.9 | 44.5 | > 60 | 51.5 | > 40 | – | –
3 | C[C@H]1COc2c1cc1c(c2O)[C@@]23CCCC(C)(C)[C@@H]2C[C@@H]1OC3=O | – | – | – | – | – | > 40 | > 40 | > 40 | > 40 | > 40 | 56.1 | 37.8 | > 60 | 51.5 | > 60 | > 60 | > 60 | > 60 | > 40 | >40 | MIC [1]: >40 µg/mL; MIC (Bacillus subtilis): >40 µg/mL; MI50 (Bacillus cereus): >40 µg/mL; IC50 (HEp-2 [12]; [22]): > 60 µM; IC50 (HEp-2 [13]; [22]): > 60 µM; MIC (Candida albicans [14]): >40 µg/mL
4 | CO[C@H]1c2cc(C(C)C)c(O)c(O)c2[C@@]23CCCC(C)(C)[C@@H]2[C@@H]1OC3=O | > 40 | 20 (≈ 55.5 µM) | > 40 | 20 (≈ 55.5 µM) | > 40 | > 40 | > 40 | > 40 | > 40 | > 40 | 42.2 | > 60 | 42.5 | > 60 | 37.5 | 55.6 | 42.2 | 47.2 | > 40 | – | –
5 | COc1c(C(C)C)cc2c(c1OC)[C@@]13CCCC(C)(C)[C@@H]1[C@H](OC3=O)[C@@H]2OCc1ccccc1 | – | – | – | – | – | > 40 | > 40 | > 40 | > 40 | > 40 | – | – | – | – | – | – | – | – | > 40 | >40 | MIC [1]: >40 µg/mL; MIC (Bacillus subtilis): >40 µg/mL; MI50 (Bacillus cereus): >40 µg/mL; IC50 (HeLa [3]; hela): Not Active; IC50 (HeLa [4]; hela): Not Active; IC50 (HEp-2 [12]; hep-2): Not Active; IC50 (HEp-2 [13]; hep-2): Not Active; IC50 (A549 [5]; a549): Not Active; IC50 (A549 [6]; a549): Not Active; IC50 (MCF7 [7]; mcf7): Not Active; IC50 (MCF7 [8]; mcf7): Not Active; IC50 (Vero [9]; vero): Not Active; IC50 (Vero [10]; vero): Not Active; MIC (Candida albicans [14]): >40 µg/mL
6 | CC(C)c1cc2c(c(O)c1O)[C@@]13CCCC(C)(C)[C@@H]1[C@@H](O)[C@@H]2OC3=O [ISOROSMANOL] | 40 (≈ 115 µM) | 20 (≈ 57.7 µM) | 30 (≈ 86.6 µM) | 20 (≈ 57.7 µM) | > 40 | > 40 | > 40 | > 40 | > 40 | > 40 | > 60 | > 60 | > 60 | 46 | 54.3 | 36.1 | > 60 | > 60 | > 40 | – | –
7 | CC(C)C1=CC2=C(C(=O)C1=O)[C@@]13CCCC(C)(C)[C@@H]1[C@H](OC3=O)[C@H]2O [ROSMAQUINONE] | 20 (≈ 58.1 µM) | 40 (≈ 116 µM) | 8 (≈ 23.2 µM) | 10 (≈ 29 µM) | > 40 | > 40 | > 40 | > 40 | > 40 | > 40 | > 60 | > 60 | > 60 | 28.8 | 39.5 | > 60 | > 60 | > 60 | > 40 | – | –
8 | C[C@H]1COC2=C1C(=O)C1=C(C2=O)[C@@]23CCCC(C)(C)[C@@H]2C[C@@H]1OC3=O | – | – | – | – | – | > 40 | > 40 | > 40 | > 40 | > 40 | 50.3 | 17.5 | > 58.4 | 40.4 | 33 | 18.4 | > 58.4 | > 58.4 | > 40 | >40 | MIC [1]: >40 µg/mL; MIC (Bacillus subtilis): >40 µg/mL; MI50 (Bacillus cereus): >40 µg/mL; IC50 (HEp-2 [12]; [22]): > 58.4 µM; IC50 (HEp-2 [13]; [22]): 39.8 µM; MIC (Candida albicans [14]): >40 µg/mL
